Key:
MCF7 [1] = experiment: Anticancer activity against human MCF7 cells assessed as inhibition of cell proliferation measured after 48 hrs by MTT assay; type: functional, cell-based; settings: MCF7, 48 h
How it was run: (§1)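 Cells seeded at ~5,000/well, grown 24 h to partial monolayer, then exposed 48 h at 37°C, 5% CO2 to 0.5, 1, 2, 4, 10 and 20 µM (DMSO ≤0.1%). MTT final 0.5 mg/ml for 4 h, formazan dissolved in DMSO, A570. Survival expressed as % of untreated control; IC50 from dose-response curves; three independent experiments. MDA-MB-231, MCF-7, HepG2 in DMEM; A549 and LO-2 in RPMI-1640; 10% FBS.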

L02 = experiment: Cytotoxicity against human L02 cells assessed as reduction in cell viability measured after 48 hrs by MTT assay; type: cell-based; settings: L02, 48 h; how it was run: as §1
[2] = Anticancer activity against human MDA-MB-231 cells assessed as inhibition of cell proliferation measured after 48 hrs by MTT assay; type: functional, cell-based; settings: MDA-MB-23, 48 h; how it was run: as §1
HepG2 = experiment: Anticancer activity against human HepG2 cells assessed as inhibition of cell proliferation measured after 48 hrs by MTT assay; type: functional, cell-based; settings: HepG2, 48 h; how it was run: as §1
MCF7 [3] = experiment: Antiproliferative activity against human MCF7 cells assessed as inhibition of cell growth rate at 10 uM measured after 48 hrs by MTT assay; type: functional
How it was run: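 MCF-7 cells in DMEM with 10% FBS exposed to a single 10 µM concentration for 48 h. Read-out by MTT (0.5 mg/ml, 4 h, DMSO dissolution, A570). Inhibition rate given versus untreated control as mean ± SD, n = 3.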

A549 = experiment: Anticancer activity against human A549 cells assessed as inhibition of cell proliferation measured after 48 hrs by MTT assay; type: functional, cell-based; settings: A549, 48 h
How it was run: as §1, with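 “experiments.” for “experiments. MDA-MB-231, MCF-7, HepG2 in DMEM; A549 and LO-2 in RPMI-1640; 10% FBS.”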

[4] = Prodrug release in human MDA-MB-231 cells assessed as increase in intracellular NO level at 25 uM measured after 2.5 hrs by total nitric oxide assay; type: ADME, cell-based; settings: mda-mb-23, 2.5 h
How it was run: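 MDA-MB-231 (2×10^5 cells/well) cultured 24 h, then treated 2.5 h with compound at 25 µM or DMSO. Cells harvested, lysed in nitric oxide assay buffer 1 h on ice; lysate NO quantified with a total nitric oxide assay kit. Mean ± SD, n = 3.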

[5] = Anticancer activity against human MDA-MB-231 cells assessed as inhibition of cell proliferation measured after 48 hrs in presence of 3-amino-7-hydroxy-6-methoxy-2H-chromen-2-one by MTT assay; type: functional, cell-based; settings: MDA-MB-23, 48 h
How it was run: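 MDA-MB-231 cells in DMEM with 10% FBS, ~5,000 cells/well, 24 h attachment, then compound for 48 h at 37°C, 5% CO2. MTT 0.5 mg/ml final for 4 h, DMSO solubilization, absorbance 570 nm; inhibition relative to untreated cells; experiments done three times.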

[6] = Prodrug release in human MDA-MB-231 cells assessed as increase in intracellular NO level at 10 uM measured after 2.5 hrs by DAF-FM DA reagent based scanning electron microscopy; type: ADME, cell-based; settings: mda-mb-231, 2.5 h, in the assay text read “laser scanning confocal microscopy” for “scanning electron microscopy”
How it was run: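 After 24 h growth at 5×10^4 cells/well, MDA-MB-231 cells loaded with DAF-FM DA (5 µM) 30 min at 37°C, 5% CO2, PBS-washed, then incubated 2.5 h with compound at 1 or 10 µM (scopoletin at 10 µM). NO fluorescence imaged by laser scanning confocal microscopy.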

| Structure (SMILES) | IC50 (MCF7 [1]) [µM] | IC50 (HepG2) [µM] | IC50 (A549) [µM] | Drug metabolism [4] | Drug metabolism [6] | IC50 (L02) [µM] | IC50 [2] [µM] | inhibition at 10 µM (MCF7 [3]) [%] | IC50 [5] [µM] |
| --- | --- | --- | --- | --- | --- | --- | --- | --- | --- |
| COc1cccc2c1C(=O)c1c(O)c3c(c(O)c1C2=O)C[C@@](O)(C(=O)CO)C[C@@H]3O[C@H]1C[C@H](N)[C@H](O)[C@H](C)O1 [DOXORUBICIN] | 0.6 | 0.62 |  |  |  | 0.59 | 0.55 |  |  |
| COc1cc2cc(N)c(=O)oc2cc1O |  |  |  |  |  |  | > 25 | 7.13 |  |
| COc1cc2cc(NC(C)=O)c(=O)oc2cc1OCCOc1no[n+]([O-])c1S(=O)(=O)c1ccccc1 | 6.89 | 4.83 | 8.79 | Metabolite_Detected |  | 10.2 | 4.99 | 83.7 |  |
| COc1cc2cc(NC(C)=O)c(=O)oc2cc1O |  |  |  |  |  |  |  | 5.21 |  |
| COc1cc2ccc(=O)oc2cc1OCCCCCOc1no[n+]([O-])c1S(=O)(=O)c1ccccc1 | 3.85 | 3.42 | 10.6 | Metabolite_Detected |  | 8.86 | 3.17 | 87.1 |  |
| COc1cc2ccc(=O)oc2cc1OCCCCCCOc1no[n+]([O-])c1S(=O)(=O)c1ccccc1 | 4.48 | 3.79 | 9.43 | Metabolite_Detected |  | 12.4 | 3.35 | 84.8 |  |
| O=S(=O)(c1ccccc1)c1c(OCCCO)no[n+]1[O-] |  |  |  |  |  |  | 7.25 |  | 6.36 |
| COc1cc2ccc(=O)oc2cc1O [SCOPOLETIN] | > 25 | > 25 | > 25 |  | Metabolite_Notdetected | > 25 | > 25 | 7.95 |  |
| COc1cc2cc(NC(C)=O)c(=O)oc2cc1OCCCCCOc1no[n+]([O-])c1S(=O)(=O)c1ccccc1 | 6.27 | 5.42 | 11.4 | Metabolite_Detected |  | 13.8 | 4.34 | 73.6 |  |
| COc1cc2ccc(=O)oc2cc1OCCOc1no[n+]([O-])c1S(=O)(=O)c1ccccc1 | 3.54 | 3.61 | 7.24 | Metabolite_Detected |  | 10.9 | 2.86 | 89.2 |  |
| COc1cc2cc(NC(C)=O)c(=O)oc2cc1OCCCCCCOc1no[n+]([O-])c1S(=O)(=O)c1ccccc1 | 11.3 | 6.59 | 15 | Metabolite_Detected |  | 17.3 | 7.89 | 48.6 |  |

Second part, led by results:

| IC50 (MCF7 [1]) [µM] | IC50 (HepG2) [µM] | IC50 (A549) [µM] | Drug metabolism [4] | Drug metabolism [6] | Structure (SMILES) | IC50 (L02) [µM] | IC50 [2] [µM] | inhibition at 10 µM (MCF7 [3]) [%] | IC50 [5] [µM] |
| --- | --- | --- | --- | --- | --- | --- | --- | --- | --- |
| 3.04 | 3.25 | 6.14 | Metabolite_Detected |  | COc1cc2ccc(=O)oc2cc1OCCCCOc1no[n+]([O-])c1S(=O)(=O)c1ccccc1 | 9.33 | 2.79 | 84.4 |  |
| 2.28 | 2.64 | 5.03 | Metabolite_Detected |  | COc1cc2cc(N)c(=O)oc2cc1OCCCCOc1no[n+]([O-])c1S(=O)(=O)c1ccccc1 | 8.63 | 1.93 | 89 |  |
| 2.4 | 2.82 | 9.81 | Metabolite_Detected |  | COc1cc2cc(NC(C)=O)c(=O)oc2cc1OCCCOc1no[n+]([O-])c1S(=O)(=O)c1ccccc1 | 8.36 | 3.81 | 88.5 |  |
| 3.14 | 3.06 | 8.06 | Metabolite_Detected |  | COc1cc2cc(N)c(=O)oc2cc1OCCCCCCOc1no[n+]([O-])c1S(=O)(=O)c1ccccc1 | 10.3 | 2.93 | 84.4 |  |
| 2.27 | 2.9 | 5.45 |  |  | COc1cc2ccc(=O)oc2cc1OCCCOc1no[n+]([O-])c1S(=O)(=O)c1ccccc1 | 7.82 | 1.85 | 88.6 |  |
| 3.44 | 3.29 | 7.19 | Metabolite_Detected |  | COc1cc2cc(NC(C)=O)c(=O)oc2cc1OCCCCOc1no[n+]([O-])c1S(=O)(=O)c1ccccc1 | 9.19 | 3.15 | 80.4 |  |
| 2.62 | 3.46 | 6.88 | Metabolite_Detected |  | COc1cc2cc(N)c(=O)oc2cc1OCCCCCOc1no[n+]([O-])c1S(=O)(=O)c1ccccc1 | 12.2 | 2.4 | 88.8 |  |
| 2.77 | 3.06 | 5.91 | Metabolite_Detected |  | COc1cc2cc(N)c(=O)oc2cc1OCCOc1no[n+]([O-])c1S(=O)(=O)c1ccccc1 | 9.82 | 2.46 | 88.5 |  |
